High-throughput results (PubChem BioAssay)
697 NFkB inh: lowers PMA/ionomycin-induced NF-kB signal in 697 B cells. inhibition, % at 4 µM. 330,000 tested, 0.33% active. 697 B-cell NF-kB luciferase reporter, 16 h; in the data active = inhibition above about 35%
HSF1 activator: increases HSF-1 driven luciferase reporter signal. activation, % at 9 µM. NIH3T3-HGL HSF-1 luciferase reporter, MG132, 8 h; 100% = twice DMSO control signal. 300,000 tested, 1.7% active;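 active = mean replicate activation of at least 50% with a set share of replicates each reaching 50%; inconclusive = only one of those two conditions met; inactive = mean below 50% and too few replicates reaching it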
T cruzi inh: T. cruzi replication inhibition | T. cruzi beta-gal in NIH3T3, luminescence, 90 h | 300,000 tested, 1.4% active | inhibition, % (no concentration beside the values);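 active = mean inhibition across valid replicates above about 55%, limit read from the data; inconclusive = mean below that limit but half or more replicates reach it; inactive = mean below it, under half of replicates reach it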;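 note: signal also drops with host cell toxicity which is not excluded here; higher percent means less beta-gal luminescence so fewer parasites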
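compound dosing = single 50 nL compound addition per well in DMSO | material = NIH/3T3 host cells with β-galactosidase reporter T. cruzi | input = 5,000 host fibroblasts per well | timing = ≥90 h infection period, 3 h prior cell attachment | read-out basis = percent inhibition of parasite-derived β-gal signal | detection = GalScreen β-gal luminescence, detergent lysis, 60 min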
HSF1 inhib: HSF1 inhibition; NIH3T3-HGL HSE-luciferase, MG132-induced, luminescence 8 h; active compounds read low; activity change, negative = inhibition, % at 7.5 µM (by protocol); 300,000 tested, 0.77% active;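 active = more than half of replicate wells show activity change below -50%, luminescence cut by over half; inconclusive = some wells, but at most half, below -50%; inactive = no replicate well below -50%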;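 note: luciferase reports HSF-1 transcriptional activity via heat shock element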
GPR7 antagonist: blocks human GPR7 receptor signaling | inhibition, % at 4.4 µM | P48145 | GPR7-expressing cells, fluorescence antagonist assay | 290,000 tested, 1.1% active; in the data active = inhibition above about 16%, passing the limit was not always enough;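 note: cells stimulated with the agonist NPW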
Target sequence (P48145 whole entry, looked up): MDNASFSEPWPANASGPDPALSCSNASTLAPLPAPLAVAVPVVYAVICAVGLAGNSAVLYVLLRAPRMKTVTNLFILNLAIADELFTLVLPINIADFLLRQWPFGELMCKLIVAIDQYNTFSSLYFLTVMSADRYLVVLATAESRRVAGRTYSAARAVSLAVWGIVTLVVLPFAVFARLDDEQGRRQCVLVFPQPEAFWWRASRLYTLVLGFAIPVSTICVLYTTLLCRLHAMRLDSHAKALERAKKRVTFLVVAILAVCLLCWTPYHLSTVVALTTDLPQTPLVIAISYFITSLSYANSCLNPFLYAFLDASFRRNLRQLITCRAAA
Jurkat NFkB inh: inhibitors of the PMA/ionomycin-induced NF-kB reporter in Jurkat cells | PMA/ionomycin-induced NF-kB luciferase reporter, luminescence | inhibition, % at 4 µM | 330,000 tested, 0.53% active | AID 435003; in the data active = inhibition above about 50%
Numbers stand for hits; 0 = inactive; ? = inconclusive; - = not tested or not shown. Only some compounds are listed: those with a hit (about 4.8% of all), similar ones and a draw of the others.

SMILES	697 NFkB inh	HSF1 activator	T cruzi inh	HSF1 inhib	GPR7 antagonist	Jurkat NFkB inh
Cc1cccc(NC(=O)/C=C/c2ccc([N+](=O)[O-])s2)c1	-	0	59	0	0	-
CCn1c(Cl)c(C=O)s/c1=N\S(=O)(=O)c1ccccc1	0	113	55	0	45	0
O=C(Cn1cnc([N+](=O)[O-])n1)N/N=C/c1cccc(Cl)c1	0	0	0	0	0	0
Fc1ccc(-n2cc(CNCCc3ccccn3)c(-c3ccccc3Cl)n2)cc1	0	0	0	-52	0	0
CN1Cc2sc(NC(=S)NC(=O)c3ccccc3)c(C#N)c2CC1(C)C	0	0	0	-77	0	0
COc1ccc(-c2csc(NC(=O)c3ccccc3NS(=O)(=O)c3ccc(C)cc3)n2)cc1	0	0	0	0	27	0
CC(C)(C)c1ccc(C2CC2C(=O)N/N=C\c2ccc[nH]2)cc1 (stereo not given)	0	0	60.4	0	0	0
Cc1ccc(NC(=O)C2CC(=O)N(Cc3ccccc3)C2)nc1 (stereo not given)	0	0	0	0	-	0
CC(=O)N(c1ccc2oc(=O)sc2c1)S(=O)(=O)c1ccc(C(=O)O)cc1	0	0	0	-59.8	0	0
O=C(CNS(=O)(=O)c1ccc(Br)s1)NCc1ccccc1	0	69	0	0	0	0
CCCCOc1ccc(C(=O)Nc2cccc(C)n2)cc1	0	57	0	0	0	0
CN(c1ccccc1)c1ncccn1	0	0	0	-89	-	0
CCOC(=O)C1CCN(S(=O)(=O)c2ccc3c4c2CC(=O)N4CC(C)S3)CC1 (stereo not given)	0	0	0	0	0	0
COC(=O)c1cn(NC(=O)CC2CCCCC2)c(=O)c2ccccc12	0	0	0	0	0	0
NC(=S)N/N=C/c1ccc(-n2nncc2-c2ccc(Cl)cc2)cc1	0	0	57	0	0	0
O=C(CNC(=O)c1ccccc1)N/N=C/c1ccc([N+](=O)[O-])o1	0	0	59	0	0	0
COCc1c(C(=O)N(C)Cc2ccccc2N2CCCC2)oc2ccccc12	0	-	-	-	-	0
O=C(CSc1nn(-c2ccccc2)c(=S)s1)Nn1cnnc1	0	0	0	0	0	0
COc1ccc(CNC(=O)C(OC(=O)c2cccs2)C(C)C)cc1 (stereo not given)	0	0	0	0	0	0
CCC1CCCCN1CC(=O)c1c(C)[nH]c2ccc(OC)cc12 (stereo not given)	0	0	0	0	0	0
CCCOc1ccc(/C=N/NC(=O)c2ccc3c(c2)OCO3)c(OCCC)c1	0	0	0	0	0	0
COc1ccc(SCCN2CC[C@@H](C(C)(C)C)CCC2=O)cc1	0	-	-	-	-	0
CC(C)N1C(=O)S/C(=C\c2ccc(-c3ccc(Cl)c(C(=O)O)c3)o2)C1=O	0	0	0	0	0	0
COc1cccc(C(=O)CC(=O)C(=O)Nc2cc(OC)c(OC)c(OC)c2)c1	0	0	0	-58	0	0
N#Cc1ccccc1Oc1ccccc1C=O	0	0	0	0	0	0
SMILES	697 NFkB inh	HSF1 activator	T cruzi inh	HSF1 inhib	GPR7 antagonist	Jurkat NFkB inh
COc1ccc(-c2nnc(Nc3nc4c(OC)cccc4s3)o2)c(OC)c1	0	60	0	0	0	0
CN(CCO)c1nc(N)c2c(N)nc3c(c2c1C#N)CC(=O)N3C1CCCC1	0	0	0	0	0	0
Cc1cc(C)c2nc(N(CCCN(C)C)C(=O)C3=COCCO3)sc2c1	0	0	0	0	-	0
Cc1occc1-c1nnc(SCC(=O)Nc2ccccc2)n1CCc1ccccc1	0	0	0	0	0	0
O=C(NCC1CCCN(Cc2ccccc2F)C1)c1cccc(C(F)(F)F)c1 (stereo not given)	0	0	66.3	0	0	0
Cc1cc(/C(N)=N/OC(=O)c2ccc(Cl)cc2)no1	0	64	0	0	0	0
CCC1COCCS(=O)(=O)N1Cc1ccccc1C (stereo not given)	0	0	0	-61.1	0	0
Fc1ccccc1N1CCN(Cc2cc(-c3ccccc3)on2)CC1	0	0	0	-75	0	0
CCCCOC(=O)Nc1nc2ccc([N+](=O)[O-])cc2s1	0	0	0	0	0	0
CC(Oc1ccc(Br)cc1)C(=O)Nc1cc(S(=O)(=O)N2CCOCC2)ccc1N1CCCC1 (stereo not given)	0	0	0	0	-	0
CC(=O)N(C)Cc1ccc(C(=O)CCl)cc1	0	0	74	0	0	0
CC1=C(CO)C(=O)OC([C@@H](C)C2CC[C@H]3C4C[C@H]5O[C@]56[C@@H](O)C=CC(=O)[C@]6(C)C4CC[C@]23C)C1 (stereo not given in full)	-	64	0	0	-	-
COc1cccc(C(=O)Nc2cc3c(cc2Cl)OCCCO3)c1	0	54.0	0	0	0	0
CC(C)(CNC(=O)c1cccc(S(=O)(=O)Nc2ccc(Br)cc2)c1)N1CCOCC1	0	0	0	0	-	0
CC(C)OCCCNC(=O)C1CCC(CNS(=O)(=O)c2cccc3nsnc23)CC1 (stereo not given)	0	0	0	0	0	0
O=C(NCCSc1ncc(-c2ccc(F)cc2)[nH]1)c1ccc2c(c1)OCO2	0	0	0	0	-	0
O=c1c2ccccc2nc(/C=C/c2ccc([N+](=O)[O-])o2)n1CCCO	0	0	62	0	0	0
O=C(CCS(=O)(=O)c1ccccc1)N(CCCN1CCOCC1)c1nc2c(F)cccc2s1	0	161	55	0	-	0
S=c1[nH]cc(-c2ccccc2)n1-c1ccccc1Cl	0	57	0	0	0	0
COc1ccc2nc(NC(=O)c3ccc(F)cc3)sc2c1	0	0	0	0	0	0
O=C(NNC(=S)Nc1ccc(Cl)cc1)c1ccccc1OC(F)F	0	59.3	0	0	0	0
O=C(c1ccco1)N1CCCN(C(=O)c2ccco2)CC1	0	0	0	0	0	0
CCN1C(=O)[C@H]2[C@@H](c3ccc(C)cc3)N3C(=O)N(c4ccccc4)C(=O)[C@@]3(CC)[C@H]2C1=O	0	0	0	0	0	0
CC(C)n1nccc1NC(=O)Nc1ccccc1	0	0	0	0	0	0
CN1CCN(C(=O)c2ccccc2NC(=O)c2sc3ccccc3c2Cl)CC1	0	0	0	0	0	0
O=C(N=C1N=C2C=CC(Br)=CN2Cc2ccccc21)c1ccc([N+](=O)[O-])cc1[N+](=O)[O-]	0	0	57	0	0	0
Clc1cc(Cl)cc(CN2CCSCC2)c1	0	0	0	0	0	0
Oc1ccccc1/C=N/NC(=S)NC1CC2CC1C1C=CCC21 (stereo not given)	0	0	0	0	0	0
Oc1ccc2ccccc2c1CN1CCN(c2ccccc2F)CC1	0	84	0	0	0	0
